Our source for the IC50, Ki and inhibition values is ChEMBL document CHEMBL2062450, “New cytosine derivatives as inhibitors of DNA methylation” (Eur J Med Chem, 2012).

The test system of one assay is HeLa. Kind of assay: Inhibition of DNA methylation in human HeLa cells assessed as reduction of 5-methylcytosine level using [gamma-32P]ATP after 72 hrs. In kind it is functional, cell-based. In short, it runs like this:
(§1)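 HeLa (RPMI-1640) and HEK293 (DMEM) cells, medium with 10% FBS, antibiotics and vitamin mix. Seeded at 1.25 × 10⁵ per well and exposed 72 h at 37 °C, 5% CO2 to 1, 10 or 100 µM. DNA digested with micrococcal nuclease and spleen phosphodiesterase, then 5'-labelled with [γ-32P]ATP and T4 polynucleotide kinase. 3'-phosphate removed with nuclease P1. Nucleotides resolved by 2D cellulose TLC. Methylation given as m5C/(m5C+dC+dT) × 100.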

For the next assay, the system named is HEK293. As to the kind of experiment: Inhibition of DNA methylation in human HEK293 cells assessed as reduction of 5-methylcytosine level using [gamma-32P]ATP after 72 hrs. Type of assay: cell-based. Conditions: HEK293, 72 h. In short, it runs like this:
as §1

The target of assay [1] is T1, Orphan methyltransferase M.SssI (Spiroplasma monobiae, UniProt P15840). Kind of assay: Competitive inhibition of Spiroplasma sp. MQ1 SssI methyltransferase using pUC18 as substrate measured for 10 mins by Dixon plot analysis. In short, it runs like this:
(§2)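 M.SssI reaction in 10 mM Tris-HCl pH 7.9 with 50 mM NaCl, 10 mM DTT, 2 mM [3H]CH3-SAM, 1 U enzyme and pUC18 plasmid (0.1, 0.5 or 1 µg). Run at 37 °C for 1, 3, 5 and 10 min with inhibitor present to get initial rates V0 (nM/min). Ki taken from Dixon plot. Reactions repeated twice.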

For assay [2], the target named is T1, Orphan methyltransferase M.SssI. As to the kind of experiment: Uncompetitive inhibition of Spiroplasma sp. MQ1 SssI methyltransferase using pUC18 as substrate measured for 10 mins by Cornish-Bowden's plot analysis. Details: […]. In short, it runs like this:
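M.SssI reaction in 10 mM Tris-HCl pH 7.9 with 50 mM NaCl, 10 mM DTT, 2 mM [3H]CH3-SAM, 1 U enzyme and pUC18 (0.1, 0.5 or 1 µg). Run at 37 °C for 1–10 min to get V0. Ki' obtained by Cornish-Bowden method, plotting S/V against inhibitor concentration. Duplicates.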

The target is the same in assay [3]. Kind of assay: Non-competitive inhibition of Spiroplasma sp. MQ1 SssI methyltransferase using pUC18 as substrate measured for 10 mins by Dixon plot analysis. In short, it runs like this:
as §2

The target of assay [4] is T2, DNA (cytosine-5)-methyltransferase 1 (Homo sapiens, UniProt P26358). As to the kind of experiment: Inhibition of DNMT1 in human HeLa cell nuclear extract assessed as methylated substrate level at 100 uM by ELISA.
T2 sequence (P26358 whole entry): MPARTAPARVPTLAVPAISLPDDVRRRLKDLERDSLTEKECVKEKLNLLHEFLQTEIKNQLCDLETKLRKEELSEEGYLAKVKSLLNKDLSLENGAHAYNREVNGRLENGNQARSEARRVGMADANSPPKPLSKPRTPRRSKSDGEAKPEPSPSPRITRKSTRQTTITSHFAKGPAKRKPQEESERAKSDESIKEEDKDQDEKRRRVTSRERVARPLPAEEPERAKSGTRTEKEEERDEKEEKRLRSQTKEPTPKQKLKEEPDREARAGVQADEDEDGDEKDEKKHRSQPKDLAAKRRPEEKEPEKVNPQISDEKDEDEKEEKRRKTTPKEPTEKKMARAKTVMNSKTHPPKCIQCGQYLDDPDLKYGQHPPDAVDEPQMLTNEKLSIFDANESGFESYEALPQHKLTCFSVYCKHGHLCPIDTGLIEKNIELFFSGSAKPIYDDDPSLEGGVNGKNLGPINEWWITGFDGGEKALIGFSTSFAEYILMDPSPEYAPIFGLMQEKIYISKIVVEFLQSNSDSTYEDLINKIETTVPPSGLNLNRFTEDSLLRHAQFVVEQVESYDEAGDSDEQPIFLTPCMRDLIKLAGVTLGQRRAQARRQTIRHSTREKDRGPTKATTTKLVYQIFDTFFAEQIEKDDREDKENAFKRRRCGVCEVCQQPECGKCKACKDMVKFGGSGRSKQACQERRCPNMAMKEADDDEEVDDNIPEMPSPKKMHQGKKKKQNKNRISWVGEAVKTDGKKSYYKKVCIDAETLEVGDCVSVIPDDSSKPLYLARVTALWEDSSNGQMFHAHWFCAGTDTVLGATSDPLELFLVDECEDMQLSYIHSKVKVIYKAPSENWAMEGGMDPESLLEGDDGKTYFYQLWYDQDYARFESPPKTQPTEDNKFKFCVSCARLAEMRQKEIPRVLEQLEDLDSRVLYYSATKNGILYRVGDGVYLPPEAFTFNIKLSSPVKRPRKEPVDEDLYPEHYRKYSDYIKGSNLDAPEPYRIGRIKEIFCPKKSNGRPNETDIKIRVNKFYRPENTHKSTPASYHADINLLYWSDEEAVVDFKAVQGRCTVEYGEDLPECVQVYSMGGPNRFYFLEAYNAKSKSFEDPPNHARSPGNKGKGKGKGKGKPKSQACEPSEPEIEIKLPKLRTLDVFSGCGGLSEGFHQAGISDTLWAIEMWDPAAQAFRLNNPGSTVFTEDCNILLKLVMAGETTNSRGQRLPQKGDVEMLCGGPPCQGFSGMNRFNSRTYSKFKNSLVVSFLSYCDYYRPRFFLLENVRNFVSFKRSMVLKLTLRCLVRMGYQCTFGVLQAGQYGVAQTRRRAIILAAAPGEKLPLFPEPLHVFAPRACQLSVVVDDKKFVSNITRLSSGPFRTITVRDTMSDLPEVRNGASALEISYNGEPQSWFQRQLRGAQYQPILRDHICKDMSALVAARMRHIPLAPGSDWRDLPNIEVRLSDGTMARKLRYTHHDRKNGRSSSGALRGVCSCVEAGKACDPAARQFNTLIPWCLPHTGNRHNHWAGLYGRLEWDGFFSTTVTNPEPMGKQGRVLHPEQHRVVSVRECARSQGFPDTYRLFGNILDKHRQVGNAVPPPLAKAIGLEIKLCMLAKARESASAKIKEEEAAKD
Assay [5] addresses T2, DNA (cytosine-5)-methyltransferase 1. As to the kind of experiment: Inhibition of DNMT1 in human HeLa cell nuclear extract assessed as methylated substrate level at 10 uM by ELISA. In short, it runs like this:
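HeLa nuclear extract (cells grown to 80% confluency; protein by Bradford) with hemimethylated DNA substrate, incubated 1 h with or without inhibitor. Methylated product detected by ELISA with anti-5-methylcytosine antibody, colorimetric read-out at 450 nm. Each experiment repeated twice.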
A general note: In an ELISA, binding on a coated surface is turned into a signal by an enzyme label.

Assay [6] shares this target. Kind of assay: Inhibition of DNMT1 in human HeLa cells assessed as 2'-deoxytymidine phosphate level by two-dimensional thin layer chromatography analysis. In kind it is cell-based. In short, it runs like this: as §1
Assay [7] concerns the target T1, Orphan methyltransferase M.SssI. Kind of assay: Inhibition of Spiroplasma sp. MQ1 SssI methyltransferase-mediated DNA cytosine methylation using pUC18 as substrate and [3H]CH3-SAM measured up to 10 mins. In short, it runs like this: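 Tritium-incorporation assay with SssI methyltransferase, pUC18 plasmid (0.1–1 µg) and 2 mM [3H]CH3-SAM. Buffer is 10 mM Tris-HCl pH 7.9, 50 mM NaCl, 10 mM DTT. Sampled at 1, 3, 5 and 10 min at 37 °C to give initial velocity V0. Reactions done twice.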

In assay [8] the target is T2, DNA (cytosine-5)-methyltransferase 1. As to the kind of experiment: Inhibition of DNMT1 in human HeLa cell nuclear extract assessed as methylated substrate level by ELISA.
Assay [9] shares this target. As to the kind of experiment: Inhibition of DNMT1 in human HeLa cells assessed as 2'-deoxyguanosine phosphate level by two-dimensional thin layer chromatography analysis. In kind it is cell-based. In short, it runs like this: as §1
For assay [10] the target is unchanged. As to the kind of experiment: Inhibition of DNMT1 in human HeLa cells assessed as 5-methyl-2'-deoxycytosine phosphate level by two-dimensional thin layer chromatography analysis. In kind it is cell-based. In short, it runs like this:
as §1

The target is the same in assay [11]. As to the kind of experiment: Inhibition of DNMT1 in human HeLa cells assessed as 2'-deoxyadenosine phosphate level by two-dimensional thin layer chromatography analysis. In kind it is cell-based. Conditions: in the assay text read “5-methylcytosine level” for “2'-deoxyadenosine phosphate level”. In short, it runs like this:
as §1

The target is the same in assay [12]. As to the kind of experiment: Inhibition of DNMT1 in human HeLa cells assessed as 2'-deoxycytosine phosphate level by two-dimensional thin layer chromatography analysis. Type of assay: cell-based. In short, it runs like this:
as §1

Calls of active or inactive are those of the source. No cut-off for these calls is given here.

T1 sequence (P15840 whole entry): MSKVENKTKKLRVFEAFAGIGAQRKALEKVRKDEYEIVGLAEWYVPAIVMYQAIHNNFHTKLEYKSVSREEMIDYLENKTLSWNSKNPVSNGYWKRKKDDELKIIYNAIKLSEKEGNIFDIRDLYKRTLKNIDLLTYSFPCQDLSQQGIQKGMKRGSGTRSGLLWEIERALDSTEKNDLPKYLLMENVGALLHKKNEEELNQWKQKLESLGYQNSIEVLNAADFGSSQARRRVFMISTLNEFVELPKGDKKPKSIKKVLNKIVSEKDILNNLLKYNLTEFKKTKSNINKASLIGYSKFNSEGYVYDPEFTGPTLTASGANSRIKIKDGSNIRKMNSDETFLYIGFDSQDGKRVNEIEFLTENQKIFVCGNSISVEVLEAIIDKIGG

By IC50 is commonly meant the midpoint of a concentration-inhibition curve. In general, Ki refers to the dissociation constant of the complex between target and ligand, obtained from inhibition or displacement. Read a high Ki as lower affinity. For the compound `Cc1c[nH]c(=O)nc1NCc1ccco1`, the IC50 is 88 µM with HeLa and more than 100 µM with HEK293. In addition, affinity in assay [1] was put at a Ki of 15 µM.
Consider `O=c1nc(NCc2ccc(CO)o2)cc[nH]1`, for which the Ki in assay [1] was 700 µM.
`CCCCNc1ccnc(=O)[nH]1` gave a Ki in [2] of 1000 µM.
Regarding `O=c1nc(NCc2ccccc2[N+](=O)[O-])cc[nH]1`, the affinity in [3], expressed as Ki, was 6400 µM.
The compound `O=c1ncc(CS(=O)(=O)O)c(NCc2ccccc2)[nH]1` gave a Ki in [1] of 33 µM.
The inhibition is the share of the control response that was lost under treatment. Turning to `O=C(O)[C@H](Cc1c[nH]c2ccccc12)N1C(=O)c2ccccc2C1=O`, the inhibition in assay [4] amounted to 11%. For the same compound, in assay [1], the Ki worked out at 0.23 µM.
As for `Nc1nc[nH]c(=O)n1`, in assay [1], the affinity corresponds to a Ki of 5500 µM.
The same measure, in the same setting: the same measure for `Cc1ccc(S(=O)(=O)Nc2cc[nH]c(=O)n2)cc1`: 550 µM.
Take `CC/C=N/c1cc[nH]c(=O)n1`: the inhibition constant (Ki) in assay [2] amounted to 3400 µM.
For the compound `O=C1N=C(NCc2ccco2)NCN1`, the IC50 was 26 µM in the assay on HeLa, 2.73 µM in assay [7], 22 µM in assay [8] and 75 µM in the assay on HEK293. Further, the inhibition is 55% in assay [5] and “Dose-dependent effect” in assay [8]. The inhibition entry in [6], in [9], in assay [10], in assay [11] and in assay [12] was “Active” each time. In assay [1], this compound returned a Ki of 0.7 µM.
Regarding `O=c1ncc(CS(=O)(=O)O)c(NCc2ccco2)[nH]1`, in [1], the affinity, expressed as Ki, was 112 µM.
Same read-out and setting: the same measure for `Cc1ccc(CNc2cc[nH]c(=O)n2)cc1`: 26 µM; for `Cc1c[nH]c(=O)nc1NCc1ccccc1`: 3.6 µM; for `O=c1nc(NCc2ccco2)c(CO)c[nH]1`: 440 µM.
As for `O=Cc1cnc(=O)[nH]c1NCc1ccccc1`, the Ki in [1] amounted to 35 µM.
For the compound `O=C1N=C(NCc2ccccc2)NCN1`, in [1], the Ki was determined as 20 µM.
For the compound `CCC/C=N/c1cc[nH]c(=O)n1`, the Ki in assay [2] amounted to 800 µM.
`O=c1nc(NCc2ccco2)ccn1[C@H]1C[C@H](O)[C@@H](CO)O1` gave a Ki in assay [1] of 170 µM.
`O=c1nc(NCc2cccnc2)cc[nH]1` displayed a Ki in assay [1] of 400 µM.
In turn, `CCNc1cc[nH]c(=O)n1` came in with a Ki in [2] of 6000 µM.
As to `O=c1nc(NCc2ccco2)cc[nH]1`, the Ki in assay [1] stood at 70 µM.
With `CC(=O)OCc1c[nH]c(=O)nc1NCc1ccccc1`, in assay [1], affinity was put at a Ki of 23 µM.
`C/C=N/c1cc[nH]c(=O)n1` yielded an inhibitory constant (Ki) in assay [2] of 5600 µM.
In turn, `CC(=O)OCc1c[nH]c(=O)nc1NCc1ccco1` displayed an inhibition constant (Ki) in assay [1] of 50 µM.
For `O=C(O[C@@H]1Cc2c(O)cc(O)cc2O[C@@H]1c1cc(O)c(O)c(O)c1)c1cc(O)c(O)c(O)c1` [EPIGALOCATECHIN GALLATE], the inhibition in [5] was 42%. In addition, the Ki in assay [1] was 0.028 µM.
On to `O=Cc1c[nH]c(=O)nc1NCc1ccco1`, for which the Ki in assay [1] was 83 µM.
In assay [1], `Cc1cn([C@H]2C[C@H](O)[C@@H](CO)O2)c(=O)nc1NCc1ccco1` displayed a Ki of 250 µM.
For `O=c1nc(NCc2ccccc2)cc[nH]1`, the IC50 with HeLa is 31 µM; in the assay with HEK293, more than 100 µM. The inhibition entry in assay [6], in assay [9], in assay [10], in assay [11] and in assay [12] was “Active” in each case. Further, the Ki in assay [1] was 10 µM.
`CCCCNCc1c[nH]c(=O)nc1NCc1ccco1` came in with a Ki in [1] of 960 µM.
The same measure, in the same setting: the same measure for `O=c1nc(NCc2ccccc2)c(CO)c[nH]1`: 135 µM.
